Assay outcomes deposited in PubChem BioAssay by The Scripps Research Institute Molecular Screening Center.
PLCb3 inh – inhibitors of human phospholipase C beta3. Q01970. Purified PLC-beta3, fluorogenic substrate, fluorescence. inhibition, % at 12.2 µM. 370,000 compounds, 0.18% hits. AID 720704; in the data active = inhibition above about 11%;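 also: 0% = median of compound wells on plate and 100% = full blocker control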
DDE Tn7 FP inh – DD(E)-Tn7 binding inhibition, primary FP screen. P02675. FP displacement of FITC-Tn7 peptide from fibrin DD(E); 0% = median of compound wells per plate. inhibition, % at 8.3 µM. 370,000 compounds, 0.13% hits;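 active = inhibition above the mean of compounds falling within the control limits plus 3 SD of them, cut at about 14% in these data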;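 also: 0% = plate median of compound wells and 100% = 10 µM Aha-Tn7 peptide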
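Assay system: Human clot-derived fibrin DD(E) complex | Buffer or medium: Tris/NaCl/CaCl2 buffer, pH 7.8 | Repeats: One replicate per compound | Benchmarks: Aha-Tn7 high control | Measure: % inhibition scaled between sample-field median and high-control FP | Schedule: 10 min plus 3 h, room temperature | Signal: Fluorescence polarization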
ADAM17 inh – inhibitors of human ADAM17; inhibition, % at 6.95 µM; 370,000 compounds, 0.83% hits; recombinant ADAM17, EDANS/DABCYL FRET peptide cleavage;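 active = inhibition above the mean of compounds lying between control limits plus 3 SD, set per campaign, cut at about 8.5% in these data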;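 also: 0% = DMSO-only wells as the low control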
Target sequence (P78536 215-824 limits assumed): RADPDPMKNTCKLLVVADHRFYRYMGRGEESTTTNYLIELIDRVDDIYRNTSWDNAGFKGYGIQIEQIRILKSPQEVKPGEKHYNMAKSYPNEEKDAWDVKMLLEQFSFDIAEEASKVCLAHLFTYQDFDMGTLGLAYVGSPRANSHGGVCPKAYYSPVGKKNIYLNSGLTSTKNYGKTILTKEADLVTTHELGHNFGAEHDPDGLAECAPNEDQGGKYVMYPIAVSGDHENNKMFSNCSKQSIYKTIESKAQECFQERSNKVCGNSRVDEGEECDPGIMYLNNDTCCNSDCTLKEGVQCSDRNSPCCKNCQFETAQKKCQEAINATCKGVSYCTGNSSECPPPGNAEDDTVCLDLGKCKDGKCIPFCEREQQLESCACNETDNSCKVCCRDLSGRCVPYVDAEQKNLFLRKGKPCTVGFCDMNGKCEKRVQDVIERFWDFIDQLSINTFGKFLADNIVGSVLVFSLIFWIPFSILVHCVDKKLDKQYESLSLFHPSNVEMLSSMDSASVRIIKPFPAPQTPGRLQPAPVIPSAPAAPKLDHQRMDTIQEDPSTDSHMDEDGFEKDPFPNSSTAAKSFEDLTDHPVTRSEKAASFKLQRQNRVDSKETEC
PLC-gamma1 inh – PLC-gamma1 (human) inhibition, primary screen; purified PLC-gamma1, fluorogenic substrate, fluorescence; inhibition, % at 12.2 µM; 370,000 compounds, 0.84% hits; AID 720700; in the data active = inhibition above about 9.5%
ADAM10 inh – inhibits human ADAM10; O14672; recombinant ADAM10, EDANS/DABCYL FRET peptide cleavage, 3 h; inhibition, % at 7 µM; 370,000 compounds, 0.62% hits;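 active = inhibition above a per-campaign cutoff equal to the mean of compounds falling between control-based bounds plus 3 SD, cut at about 20% in these data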;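 also: 0% = DMSO wells while the 100% control is not disclosed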
DDE Tn6 FP inh – DD(E)-Tn6 binding inhibition, primary FP screen. P02675. 370,000 compounds, 0.21% hits. Fibrin DD(E) TRITC-Tn6 fluorescence polarization displacement. inhibition, % at 8.3 µM;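 active = inhibition above a per-campaign cutoff: mean of compounds within control limits plus 3 SD, cut at about 15% in these data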;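 also: 0% = median of all compound wells on the plate and 100% = blocking peptide control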
ADAM10 ctr – ADAM10 inhibition, counter-screen for ADAM17 exosite hits; shares compounds with ADAM17 inh; recombinant ADAM10, EDANS/DABCYL FRET peptide cleavage, 3 h; inhibition, % at 6.95 µM; 2,900 compounds, 47% hits; AID 743256;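 active = mean inhibition over the triplicate runs exceeds the activity threshold set in the earlier primary screen, cut at about 20% in these data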;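 also: 0% = DMSO wells and 100% = marimastat wells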
ADAM17 confirm – human ADAM17 inhibition, confirmation; shares compounds with ADAM17 inh; recombinant ADAM17, EDANS/DABCYL QFRET peptide cleavage; inhibition, % at 6.95 µM; 2,900 compounds, 65% hits; AID 743257;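 active = mean inhibition across replicates above the hit cutoff set in the primary screen, cut at about 8.5% in these data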;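 also: 0% = DMSO wells and 100% = marimastat wells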
* = called active by the depositor; · = not tested or not shown. Sampled rows, rich in hits. Any-hit rate of the full collection: about 2.3%.

SMILES	PLCb3 inh	DDE Tn7 FP inh	ADAM17 inh	PLC-gamma1 inh	ADAM10 inh	DDE Tn6 FP inh	ADAM10 ctr	ADAM17 confirm
Cc1ccc(S(=O)(=O)N2CCC(=O)N(CCOCc3cccc(C)c3)CC2)cc1	-0.3	-4.6	-1.8	7.0	-6.2	-5.1	·	·
CC(C)c1ccc(NC(=O)C2CCCN(S(=O)(=O)c3ccc4c(c3)C(C)(C)C(=O)N4C)C2)cc1 (centres undefined)	6.2	1.9	9.6*	5.3	18.6	-4.4	12.6	8.8*
CCN(CC)c1ccc(C=Nn2c(C)nnc2C)cc1	2.6	-4.0	-3.0	6.1	-28.2	3.0	·	·
CC(=O)c1cc(-c2ccccc2-c2ccccc2)c(=O)n2c1CCC2	-4.0	2.4	-7.6	-2.9	-7.5	10.1	·	·
Cc1ccc(C)c(Oc2cc(NC(=O)CCCn3nc(C)c([N+](=O)[O-])c3C)cc([N+](=O)[O-])c2)c1	1.1	1.0	-0.9	-1.5	-8.2	6.3	·	·
CCn1cnc2scc(-c3ccc(OC)cc3)c2c1=O	-13.1	-1.2	-2.8	-6.3	-2.8	-7.7	·	·
CCN1/C(=C\C=C(C(C)=O)C(C)=O)Sc2ccccc21	-5.4	-34.4	10.1*	-1.5	11.6	-0.7	18.5	9.1*
CCOCCCNC(=O)/C(C#N)=C/c1ccc(Cl)c([N+](=O)[O-])c1	1.8	4.1	2.1	-0.2	2.1	8.9	·	·
CCN(CC)C(=O)C1=C(C)N(Cc2ccc(C(C)(C)C)cc2)C(=O)C(CC(=O)NC(c2ccccc2)c2ccccc2)C1 (centres undefined)	-4.7	3.2	9.3*	3.0	4.6	-0.7	26.5*	13.2*
N=C1/C(=C/c2cccn2CCOc2ccccc2)C(=O)N=C2SC=C(c3ccccc3)N12	-73.7	-2.7	9.7*	-59.9	11.4	-0.9	14.8	13.8*
Cc1nc(N2CCN(C)CC2)c2c(C)c(C(=O)Nc3ccc(C)c(F)c3)sc2n1	-19.1	-5.3	8.8*	-5.2	13.2	-0.7	7.2	8.8*
COc1ccc(S(=O)(=O)N2CCN(C(=O)CSc3nc4ccccc4nc3N3CCCCC3)CC2)cc1	-1.6	-3.0	-0.3	0.4	0.6	0.8	·	·
CC(C)Oc1cccc(-c2n[nH]c(=S)n2N=Cc2cccc([N+](=O)[O-])c2)c1	0.1	0.1	0.2	2.0	-1.8	0.2	·	·
COc1ccc2c(c1)[C@H]1[C@H](CO2)[C@H](c2ccccc2)[C@]2(C)C(=O)Nc3cc(F)ccc3C(=O)N12	-7.8	2.1	10.0*	-7.2	13.4	-9.8	-9.7	-0.5
CCCCc1c(C(=O)O)cc(OC)cc1C(=O)O	4.1	0.8	-0.2	7.6	1.2	-1.8	·	·
CC1=C2NC(N)=[N+](CC3CC3)C(Cc3ccccc3)[C@@H]2n2c(=O)n(-c3ccccc3)c(=O)n2C1 (some centres undefined)	4.3	-4.1	-4.7	2.6	-8.5	-7.0	·	·
Fc1ccc(-c2n[nH]c(=S)n2N=Cc2ccc(-c3ccccc3)cc2)cc1	-2.2	-3.5	-2.2	-1.6	-6.1	3.1	·	·
Cc1ccc(CN2CC(=O)N3[C@H]4c5cc(Cl)ccc5OC[C@@H]4[C@H](c4ccccc4)[C@]3(C)C2=O)cc1	1.4	-6.3	9.4*	2.2	15.4	-2.1	7.5	7.0
O=C(COC(=O)/C=C/c1ccccc1)Nc1ccccc1Br	1.9	1.0	-1.8	-1.1	-4.3	-2.5	·	·
CC(=O)c1ccc(NC(=O)NC2CCCCN(Cc3ccc(Cl)cc3)C2=O)cc1 (centres undefined)	0.6	0.7	-0.1	0.7	5.7	4.9	·	·
O=S1(=O)c2c(F)cccc2OC(COc2ccccc2)CN1CCc1ccc(F)cc1 (centres undefined)	-1.1	2.3	3.0	-3.0	9.3	-3.7	·	·
CCCCCC(=O)N1C[C@@H](n2cc(-c3ccc(F)cc3)nn2)[C@H](O)C[C@@H]1c1ccc(Cl)cc1	5.1	-12.1	11.0*	3.4	14.6	8.5	28.7*	16.9*
CCCCN1CC(=O)N2[C@H](C[C@@]3(n4ccc5ccccc54)c4ccccc4N(S(=O)(=O)c4ccccc4)[C@@H]23)C1=O	-3.1	6.5	3.8	-1.5	4.1	-7.0	·	·
Clc1ccccc1Sc1cnc2ccccc2n1	-1.7	-3.9	8.8*	7.5	1.2	-8.4	-6.3	0.3
CN(Cc1ccccc1)C(=O)c1cccnc1	-11.3	4.3	-0.4	-0.5	5.1	10.0	·	·
SMILES	PLCb3 inh	DDE Tn7 FP inh	ADAM17 inh	PLC-gamma1 inh	ADAM10 inh	DDE Tn6 FP inh	ADAM10 ctr	ADAM17 confirm
Cc1ccc(/C=N/NC(=O)C2CC(=O)N(c3ccccc3)C2)s1 (centres undefined)	6.5	-1.6	10.2*	8.2	3.5	5.8	-0.1	1.8
CCOC(=O)[C@H]1[C@H]2COc3ccc(Br)cc3[C@@H]2N2C(=O)CN(Cc3ccc(C)cc3)C(=O)[C@@]12C	8.1	-4.4	9.6*	5.3	16.4	0.6	28.1*	16.8*
Cc1cccc2cc(C3CC(c4ccco4)=NN3S(=O)(=O)c3ccccc3)c(Cl)nc12 (centres undefined)	-0.6	0.6	9.4*	-1.6	9.8	-4.9	19.8*	12.2*
CCc1ccc(/C=N/NC(=O)c2cc(-c3ccccc3OC)nc3ccccc23)s1	-95.8	3.5	9.2*	-43.1	8.0	-2.2	-29.9	5.4
N/C(=N\S(=O)(=O)c1cc(C(F)(F)F)cc(C(F)(F)F)c1)c1ccncc1	-8.1	8.6	-2.6	-5.3	-7.8	3.9	·	·
CC(C)(C)c1ccc(OCc2nc(-c3ccccn3)no2)c(Br)c1	0.6	9.5	8.7*	-1.2	15.6	-2.1	15.3	18.4*
CC1=C(C(=O)N2CCOCC2)CC(CC(=O)NCc2cccc3ccccc23)C(=O)N1Cc1ccc(C(C)(C)C)cc1 (centres undefined)	5.8	-0.9	9.0*	3.2	3.2	5.9	13.6	7.2
Cc1cc(NC(=O)CCSc2ccccc2)ccc1Br	3.8	0.0	9.2*	5.3	18.6	6.4	21.6*	14.2*
CCOC(=O)C1=C(c2ccccc2)NC(=S)NC1c1cc([N+](=O)[O-])ccc1OC (centres undefined)	3.2	-4.1	9.2*	4.9	11.9	-4.0	10.1	6.0
O=C(CSc1nnc(COc2cccc3ccccc23)o1)N1c2ccccc2CCc2ccccc21	0.7	3.9	8.9*	3.1	9.2	-11.1	12.1	8.0
O=S1(=O)c2ccc(Br)cc2OC[C@@H](Cc2ccccc2)N1Cc1cn(Cc2ccc(C(F)(F)F)cc2)nn1	0.7	-2.1	-2.7	-0.3	5.3	9.1	·	·
O=C(CC(c1ccccc1)c1ccccc1)Nc1ccc2c(c1)OCCO2	4.6	1.3	12.5*	7.9	16.4	-6.7	15.7	14.1*
